Test results reported in ChEMBL document CHEMBL1127562, “N-substituted spirosuccinimide, spiropyridazine, spiroazetidine, and acetic acid aldose reductase inhibitors derived from isoquinoline-1,3-diones. 2” (J Med Chem, 1994).
Blank lines part the entries; values can stand above or below the molecule they belong to. The source made the active and inactive calls. The calls are words filed in the database; no cut-off is given here.

How the values were obtained:
Rattus norvegicus [1] = assay: Tested for in vivo inhibition of galactitol accumulation in the lens of galactose-fed rats at the dose of 25.9 (mg/kg/day); NS=Not significant; format: functional, organism-based; settings: Lens of camera-type eye
[2] = molecular target: Aldo-keto reductase family 1 member B1 (Bos taurus) (UniProt P16116); assay: Inhibition of aldose reductase activity in partially purified bovine lens preparation at 10e-5 M
Summary of the method: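 Partially purified bovine lens aldose reductase. Reduction of DL-glyceraldehyde substrate followed spectrophotometrically. Activity expressed as average inhibition at the tested concentrations, 1×10^-5, 1×10^-6, 1×10^-7 and 4×10^-6 M as printed; IC50 in M where given.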

Rattus norvegicus [3] = assay: Tested for in vivo inhibition of galactitol accumulation in the sciatic nerve galactose-fed rats at the dose of 25.9 (mg/kg/day); format: functional
Summary of the method: (§1)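 Rats were given a 20% galactose diet for 4 days, with the test compound administered in the diet. Sciatic nerve galactitol accumulation was measured, and activity is given as % inhibition at the stated daily dose (mg/kg/day). Values are mean ± SEM, n = 6 animals; p < 0.01 unless indicated. NS means no significant inhibition of polyol accumulation.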

Rattus norvegicus [4] = assay: Tested for in vivo inhibition of galactitol accumulation in the sciatic nerve of galactose-fed rats at the dose of 9.5 (mg/kg/day); format: functional
Summary of the method: (§2)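 Rats fed a 20% galactose diet for 4 days, with test compound given in the diet at the stated daily dose (mg/kg/day). Read-out is inhibition of galactitol (polyol) accumulation in sciatic nerve. Values are % inhibition, mean ± SEM of six animals; p < 0.01 unless marked (some p < 0.05). NS = no significant inhibition of polyol accumulation. Tolrestat was the reference standard.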

Rattus norvegicus [5] = assay: Tested for in vivo inhibition of galactitol accumulation in the lens of galactose-fed rats at the dose of 57.2 (mg/kg/day); format: functional, Lens of camera-type eye
Summary of the method: (§3)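 Galactosemic rats were fed 20% galactose for 4 days, with the compound mixed into the diet. […] galactitol accumulation was measured, and activity is given as % inhibition at the stated daily dose (mg/kg/day). Values are mean ± SEM of six animals; p < 0.01 unless indicated. NS means no significant inhibition of polyol accumulation.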

Rattus norvegicus [6] = assay: Tested for in vivo inhibition of galactitol accumulation in the sciatic nerve of galactose-fed rats at the dose of 57.2 (mg/kg/day); format: functional; summary of the method: as §2
Rattus norvegicus [7] = assay: Tested for in vivo inhibition of galactitol accumulation in the sciatic nerve of galactose-fed rats at the dose of 56.1 (mg/kg/day); format: functional; summary of the method: as §2
Rattus norvegicus [8] = assay: Tested for in vivo inhibition of galactitol accumulation in the lens of galactose-fed rats at the dose of 56.1 (mg/kg/day); format: functional, Lens of camera-type eye; summary of the method: as §3
Rattus norvegicus [9] = assay: Tested for in vivo inhibition of galactitol accumulation in the lens of galactose-fed rats at the dose of 96.6 (mg/kg/day); NS=Not significant; format: functional, organism-based; settings: Lens of camera-type eye; summary of the method: as §3
Rattus norvegicus [10] = assay: Tested for in vivo inhibition of galactitol accumulation in the sciatic nerve of galactose-fed rats at the dose of 48.8 (mg/kg/day); format: functional; summary of the method: as §2
Rattus norvegicus [11] = assay: Tested for in vivo inhibition of galactitol accumulation in the sciatic nerve of galactose-fed rats at the dose of 96.6 (mg/kg/day); format: functional; summary of the method: as §2
Rattus norvegicus [12] = assay: Tested for in vivo inhibition of galactitol accumulation in the lens of galactose-fed rats at the dose of 48.8 (mg/kg/day); NS=Not significant; format: functional, organism-based; settings: Lens of camera-type eye
Rattus norvegicus [13] = assay: Tested for in vivo inhibition of galactitol accumulation in the sciatic nerve of galactose-fed rats at the dose of 0.5 (mg/kg/day); format: functional; summary of the method: as §1
Rattus norvegicus [14] = assay: Tested for in vivo inhibition of galactitol accumulation in the sciatic nerve of galactose-fed rats at the dose of 0.9 (mg/kg/day); format: functional; summary of the method: as §1
Rattus norvegicus [15] = assay: Tested for in vivo inhibition of galactitol accumulation in the sciatic nerve of galactose-fed rats at the dose of 47 (mg/kg/day); format: functional; summary of the method: as §1
Rattus norvegicus [16] = assay: Tested for in vivo inhibition of galactitol accumulation in the lens of galactose-fed rats at the dose of 47 (mg/kg/day); NS=Not significant; format: functional, organism-based; settings: Lens of camera-type eye
Rattus norvegicus [17] = assay: Tested for in vivo inhibition of galactitol accumulation in the lens of galactose-fed rats at the dose of 50.9 (mg/kg/day); format: functional, Lens of camera-type eye
Rattus norvegicus [18] = assay: Tested for in vivo inhibition of galactitol accumulation in the sciatic nerve of galactose-fed rats at the dose of 50.9 (mg/kg/day); format: functional; summary of the method: as §2
Rattus norvegicus [19] = assay: Tested for in vivo inhibition of galactitol accumulation in the lens of galactose-fed rats at the dose of 24.4 (mg/kg/day); NS=Not significant; format: functional, organism-based; settings: Lens of camera-type eye
Rattus norvegicus [20] = assay: Tested for in vivo inhibition of galactitol accumulation in the sciatic nerve of galactose-fed rats at the dose of 24.4 (mg/kg/day); format: functional; summary of the method: as §1
Rattus norvegicus [21] = assay: Tested for in vivo inhibition of galactitol accumulation in the lens of galactose-fed rats at the dose of 1.1 (mg/kg/day); NS=Not significant; format: functional, organism-based; settings: Lens of camera-type eye
Rattus norvegicus [22] = assay: Tested for in vivo inhibition of galactitol accumulation in the sciatic nerve of galactose-fed rats at the dose of 27.1 (mg/kg/day); format: functional; summary of the method: as §1
Rattus norvegicus [23] = assay: Tested for in vivo inhibition of galactitol accumulation in the sciatic nerve of galactose-fed rats at the dose of 1.1 (mg/kg/day); format: functional; summary of the method: as §1
Rattus norvegicus [24] = assay: Tested for in vivo inhibition of galactitol accumulation in the lens of galactose-fed rats at the dose of 27.1 (mg/kg/day); format: functional, Lens of camera-type eye

SMILES: COC(=O)NC(=O)CC1C(=O)N(Cc2ccc(Br)cc2F)C(=O)c2ccc(F)cc21 (stereo not drawn)
inhibition (Rattus norvegicus [1]): inactive
inhibition [2]: 55%
Inhibition (Rattus norvegicus [3]): 78%

SMILES: CN1C(=O)CC2(C1=O)C(=O)N(Cc1nc3cc(C(F)(F)F)ccc3s1)C(=O)c1ccccc12 (stereo not drawn)
Inhibition (Rattus norvegicus [4]): 82%
inhibition [2]: inactive

SMILES: COC(=O)NC(=O)CC1C(=O)N(Cc2nc3cc(C(F)(F)F)ccc3s2)C(=O)c2ccccc21 (stereo not drawn)
inhibition (Rattus norvegicus [9]): inactive
inhibition [2]: 95%
Inhibition (Rattus norvegicus [10]): 61%
Inhibition (Rattus norvegicus [11]): 73%
NS (Rattus norvegicus [12]): inactive

SMILES: COC(=O)NC(=O)CC1C(=O)N(C)C(=O)c2ccc(F)cc21 (stereo not drawn)
Inhibition (Rattus norvegicus [15]): 58%
inhibition [2]: 71%
inhibition (Rattus norvegicus [16]): inactive

SMILES: COC(=O)NC(=O)CC1C(=O)N(C)C(=O)c2ccc(Br)cc21 (stereo not drawn)
inhibition (Rattus norvegicus [19]): inactive
Inhibition (Rattus norvegicus [20]): 68%
inhibition [2]: 82%

Continued, in another order:

inhibition [2]: inactive
SMILES: CC(=O)NN1C(=O)CC2(C(=O)N(Cc3ccc(Br)cc3F)C(=O)c3ccccc32)C1=O (stereo not drawn)
Inhibition (Rattus norvegicus [5]): 25%
Inhibition (Rattus norvegicus [6]): 73%

inhibition [2]: inactive
SMILES: NN1C(=O)CC2(C1=O)C(=O)N(Cc1ccc(Br)cc1F)C(=O)c1ccccc12 (stereo not drawn)
Inhibition (Rattus norvegicus [7]): 72%
Inhibition (Rattus norvegicus [8]): 82%

inhibition [2]: inactive
SMILES: CCN1C(=O)CC2(C1=O)C(=O)N(Cc1ccc(Br)cc1F)C(=O)c1ccccc12 (stereo not drawn)
Inhibition (Rattus norvegicus [13]): 37%
Inhibition (Rattus norvegicus [14]): 65%

inhibition [2]: inactive
SMILES: CCC(CC)=NN1C(=O)CC2(C(=O)N(Cc3ccc(Br)cc3F)C(=O)c3ccccc32)C1=O (stereo not drawn)
Inhibition (Rattus norvegicus [17]): 71%
Inhibition (Rattus norvegicus [18]): 98%

inhibition [2]: inactive
SMILES: CC(C)=NN1C(=O)CC2(C(=O)N(Cc3ccc(Br)cc3F)C(=O)c3ccc(F)cc32)C1=O (stereo not drawn)
inhibition (Rattus norvegicus [21]): inactive
Inhibition (Rattus norvegicus [22]): 84%
Inhibition (Rattus norvegicus [23]): 47%
Inhibition (Rattus norvegicus [24]): 58%
